According to ChEMBL document CHEMBL4152262, “Design, synthesis and evaluation of novel multi-target-directed ligands for treatment of Alzheimer's disease based on coumarin and lipoic acid scaffolds” (Eur J Med Chem, 2018):

What was measured:
[1] = Inhibition of soybean 15-LOX assessed as reduction in conversion of linoleic acid to 13-hydroperoxylinoleic acid by spectrophotometric method; parameters: species or system Glycine max
How it was run: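 Soybean lipoxygenase type 1-B (final 167 U/mL) with compound (DMSO stock diluted in 0.1 M phosphate buffer pH 8) and linoleic acid (134 mM in ethanol) at room temperature. Formation of 13-hydroperoxylinoleic acid followed spectrophotometrically at 234 nm.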

PC-12 [2] = assay: Neuroprotection against H2O2-induced cell death in rat PC12 cells assessed as cell viability at 5 uM preincubated for 3 hrs followed by H2O2 stimulation measured after 2 hrs by MTT assay (reference value: 25.2 to 41.8%); type: functional; conditions: read-out: Activity
Acetylcholinesterase = Acetylcholinesterase (Electrophorus electricus, UniProt O42275); assay: Inhibition of electric eel AChE using acetylthiocholine iodide as substrate pretreated for 5 mins followed by substrate addition by Ellman's method
Sequence of Acetylcholinesterase (O42275 whole entry): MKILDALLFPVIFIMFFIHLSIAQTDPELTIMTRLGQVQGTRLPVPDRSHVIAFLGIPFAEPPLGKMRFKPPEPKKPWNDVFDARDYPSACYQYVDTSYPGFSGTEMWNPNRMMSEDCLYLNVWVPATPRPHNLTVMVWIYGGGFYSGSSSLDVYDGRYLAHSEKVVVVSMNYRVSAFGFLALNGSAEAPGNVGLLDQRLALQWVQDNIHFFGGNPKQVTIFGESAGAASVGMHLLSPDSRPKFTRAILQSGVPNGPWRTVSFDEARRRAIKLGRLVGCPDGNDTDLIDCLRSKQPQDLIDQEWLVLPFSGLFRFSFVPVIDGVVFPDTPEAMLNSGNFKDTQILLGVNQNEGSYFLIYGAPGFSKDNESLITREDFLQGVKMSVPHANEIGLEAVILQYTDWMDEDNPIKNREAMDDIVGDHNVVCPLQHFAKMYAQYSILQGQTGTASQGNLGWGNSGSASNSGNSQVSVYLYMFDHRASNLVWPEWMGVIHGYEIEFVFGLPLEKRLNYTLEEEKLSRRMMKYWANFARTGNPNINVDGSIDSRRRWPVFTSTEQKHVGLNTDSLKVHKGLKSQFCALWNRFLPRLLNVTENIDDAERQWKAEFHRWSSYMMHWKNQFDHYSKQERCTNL

PC-12 [3] = assay: Neuroprotection against H2O2-induced cell death in rat PC12 cells assessed as cell viability at 1 uM preincubated for 3 hrs followed by H2O2 stimulation measured after 2 hrs by MTT assay (reference value: 25.2 to 41.8%); type: functional; conditions: read-out: Activity
PC-12 [4] = assay: Neuroprotection against H2O2-induced cell death in rat PC12 cells assessed as cell viability at 0.1 uM preincubated for 3 hrs followed by H2O2 stimulation measured after 2 hrs by MTT assay (reference value: 25.2 to 41.8%); type: functional; conditions: read-out: Activity
PC-12 [5] = assay: Neuroprotection against H2O2-induced cell death in rat PC12 cells assessed as increase in cell viability preincubated for 3 hrs followed by H2O2 stimulation measured after 2 hrs by MTT assay; type: functional, cell-based
PC-12 [6] = assay: Neuroprotection against H2O2-induced cell death in rat PC12 cells assessed as cell viability at 20 uM preincubated for 3 hrs followed by H2O2 stimulation measured after 2 hrs by MTT assay (reference value: 25.2 to 41.8%); type: functional; conditions: read-out: Activity
PC-12 [7] = assay: Neuroprotection against H2O2-induced cell death in rat PC12 cells assessed as cell viability at 50 uM preincubated for 3 hrs followed by H2O2 stimulation measured after 2 hrs by MTT assay (reference value: 25.2 to 41.8%); type: functional; conditions: read-out: Activity
Cholinesterase = Cholinesterase (Equus caballus, UniProt P81908); assay: Inhibition of equine serum BuChE using butyrylthiocholine iodide as substrate pretreated for 5 mins followed by substrate addition by Ellman's method
Sequence of Cholinesterase (P81908 whole entry): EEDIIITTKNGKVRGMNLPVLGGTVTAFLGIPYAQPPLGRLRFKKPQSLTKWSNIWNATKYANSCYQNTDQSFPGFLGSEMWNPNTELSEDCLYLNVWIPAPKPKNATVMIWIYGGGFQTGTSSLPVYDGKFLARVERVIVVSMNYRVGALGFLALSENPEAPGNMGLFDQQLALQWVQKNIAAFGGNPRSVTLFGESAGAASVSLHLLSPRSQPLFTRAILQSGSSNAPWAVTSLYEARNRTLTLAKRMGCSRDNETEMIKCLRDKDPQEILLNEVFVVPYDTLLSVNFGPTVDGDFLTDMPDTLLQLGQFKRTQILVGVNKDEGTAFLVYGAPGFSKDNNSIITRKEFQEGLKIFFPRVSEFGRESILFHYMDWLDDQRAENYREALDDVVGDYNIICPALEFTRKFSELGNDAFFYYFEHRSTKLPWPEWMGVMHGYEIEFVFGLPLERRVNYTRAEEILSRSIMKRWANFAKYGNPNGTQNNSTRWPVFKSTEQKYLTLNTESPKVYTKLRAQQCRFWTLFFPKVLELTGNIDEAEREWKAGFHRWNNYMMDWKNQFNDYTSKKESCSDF
How it was run: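 Ellman assay with horse serum BuChE (5 IU/mL) in 0.1 M phosphate buffer pH 8.0 with DTNB. Compound was preincubated with enzyme 5 min, then butyrylthiocholine iodide was added. Absorbance read at 412 nm. IC50 from a log concentration vs % inhibition curve; triplicate runs.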

PC-12 [8] = assay: Neuroprotection against H2O2-induced cell death in rat PC12 cells assessed as cell viability at 10 uM preincubated for 3 hrs followed by H2O2 stimulation measured after 2 hrs by MTT assay (reference value: 25.2 to 41.8%); type: functional; conditions: read-out: Activity

| SMILES | IC50 [1] [µM] | viability at 5 µM (PC-12 [2]) [%] | IC50 (Acetylcholinesterase) [µM] | viability at 1 µM (PC-12 [3]) [%] | viability at 0.1 µM (PC-12 [4]) [%] | Activity (PC-12 [5]) | viability at 20 µM (PC-12 [6]) [%] | viability at 50 µM (PC-12 [7]) [%] | IC50 (Cholinesterase) [µM] | viability at 10 µM (PC-12 [8]) [%] |
| --- | --- | --- | --- | --- | --- | --- | --- | --- | --- | --- |
| CC(=O)c1cc2ccc(OCCCn3cc(CNC(=O)CCCCC4CCSS4)nn3)cc2oc1=O (configuration not stated) | > 100 | 37.5 | 54.6 | 35.5 | 34.6 | Dose-dependent effect | 39.8 | 40.7 | > 100 | 38 |
| O=C(CCCCC1CCSS1)NCc1cn(CCCOc2ccc3ccc(=O)oc3c2)nn1 (configuration not stated) | > 100 | 39.2 | 66.7 | 37.2 | 37.8 | Dose-dependent effect | 42.2 | 43.5 | > 100 | 40 |
| COc1ccc(-c2cc3ccc(OCCCCn4cc(CNC(=O)CCCCC5CCSS5)nn4)cc3oc2=O)cc1OC (configuration not stated) | > 100 | 57.2 | > 100 | 53 | 40.7 | Dose-dependent effect | 68.4 | 71.9 | > 100 | 64 |
| COc1ccc(-c2cc3ccc(OCCCCCn4cc(CNC(=O)CCCCC5CCSS5)nn4)cc3oc2=O)cc1OC (configuration not stated) | > 100 | 46.9 | > 100 | 42.2 | 38.5 | Dose-dependent effect | 51.9 | 55 | > 100 | 50.5 |
| O=C(CCCCC1CCSS1)NCc1cn(CCCOc2ccc3cc(-c4ccc(Br)cc4)c(=O)oc3c2)nn1 (configuration not stated) | > 100 | 57.3 | 46.5 | 42.8 | 39.5 | Dose-dependent effect | 69.1 | 74.7 | > 100 | 63.3 |
| O=C(CCCCC1CCSS1)NCc1cn(CCCOc2ccc3cc(C(=O)O)c(=O)oc3c2)nn1 (configuration not stated) | > 100 | 57 | > 100 | 52.1 | 43.4 | Dose-dependent effect | 66.8 | 73.5 | > 100 | 59.9 |
| Cc1cc(=O)oc2cc(OCCCCCn3cc(CNC(=O)CCCCC4CCSS4)nn3)ccc12 (configuration not stated) | > 100 | 61 | > 100 | 56.5 | 45.6 | Dose-dependent effect | 70.3 | 73.7 | > 100 | 66.3 |
| O=c1c(O)c(-c2ccc(O)c(O)c2)oc2cc(O)cc(O)c12 [QUERCETIN] | – | 47.3 | – | 40.7 | 36.2 | – | 56.9 | 58.8 | – | 53.7 |
| COc1ccc(-c2cc3ccc(OCCCn4cc(CNC(=O)CCCCC5CCSS5)nn4)cc3oc2=O)cc1 (configuration not stated) | > 100 | 52.8 | 40.2 | 47.4 | 42 | Dose-dependent effect | 62 | 65.7 | > 100 | 57.6 |
| O=C(CCCCC1CCSS1)NCc1cn(CCCCOc2ccc3cc(-c4ccc(Cl)c(Cl)c4)c(=O)oc3c2)nn1 (configuration not stated) | > 100 | 53.2 | > 100 | 49.3 | 39.6 | Dose-dependent effect | 62.9 | 69.5 | 10.3 | 58.9 |
| O=C(CCCCC1CCSS1)NCc1cn(CCCCCOc2ccc3ccc(=O)oc3c2)nn1 (configuration not stated) | > 100 | 64.5 | 70.6 | 57.2 | 46.3 | Dose-dependent effect | 78.5 | 84.9 | > 100 | 71.3 |
| O=C(CCCCC1CCSS1)NCc1cn(CCCCCOc2ccc3cc(-c4ccc(Br)cc4)c(=O)oc3c2)nn1 (configuration not stated) | > 100 | 45.7 | > 100 | 43.7 | 41.8 | Dose-dependent effect | 52.3 | 53.6 | > 100 | 48.4 |
| COc1ccc(-c2cc3ccc(OCCCCn4cc(CNC(=O)CCCCC5CCSS5)nn4)cc3oc2=O)cc1 (configuration not stated) | > 100 | 44.9 | > 100 | 36.8 | 32.1 | Dose-dependent effect | 52.3 | 55.3 | > 100 | 48.6 |
| O=C(CCCCC1CCSS1)NCc1cn(CCCOc2ccc3cc(-c4ccc(Cl)c(Cl)c4)c(=O)oc3c2)nn1 (configuration not stated) | > 100 | 44.7 | > 100 | 42.4 | 38.1 | Dose-dependent effect | 51.2 | 54.8 | 73.5 | 49.6 |
| O=C(CCCCC1CCSS1)NCc1cn(CCCCCOc2ccc3cc(-c4ccccc4)c(=O)oc3c2)nn1 (configuration not stated) | > 100 | 28 | > 100 | 30.7 | 35.5 | – | 20.7 | 17.7 | > 100 | 26.3 |
| COc1ccc(-c2cc3ccc(OCCCCCn4cc(CNC(=O)CCCCC5CCSS5)nn4)cc3oc2=O)cc1 (configuration not stated) | > 100 | 41 | > 100 | 37.1 | 34.5 | Dose-dependent effect | 49 | 52.8 | > 100 | 45.5 |
| O=C(CCCCC1CCSS1)NCc1cn(CCCOc2ccc3cc(-c4ccc(Cl)cc4)c(=O)oc3c2)nn1 (configuration not stated) | > 100 | 60.6 | > 100 | 49.3 | 40.9 | Dose-dependent effect | 75.6 | 79.4 | > 100 | 67.8 |
| CC(=O)c1cc2ccc(OCCCCCn3cc(CNC(=O)CCCCC4CCSS4)nn3)cc2oc1=O (configuration not stated) | > 100 | 22.2 | > 100 | 27.4 | 28.9 | – | 20.7 | 18.2 | > 100 | 20.8 |
| O=C(CCCCC1CCSS1)NCc1cn(CCCCOc2ccc3ccc(=O)oc3c2)nn1 (configuration not stated) | > 100 | 52.8 | 65.5 | 45.9 | 40.5 | Dose-dependent effect | 69.8 | 75.8 | > 100 | 65.1 |
| O=C(CCCCC1CCSS1)NCc1cn(CCCCOc2ccc3cc(-c4ccc(Br)cc4)c(=O)oc3c2)nn1 (configuration not stated) | > 100 | 40.5 | > 100 | 37.4 | 34.2 | Dose-dependent effect | 45 | 47.6 | > 100 | 42.6 |
| O=C(CCCCC1CCSS1)NCc1cn(CCCOc2ccc3cc(-c4ccccc4)c(=O)oc3c2)nn1 (configuration not stated) | > 100 | 29.8 | > 100 | 31.9 | 33.9 | – | 27.2 | 23.1 | > 100 | 29.1 |
| O=C(CCCCC1CCSS1)NCc1cn(CCCCOc2ccc3cc(-c4ccccc4)c(=O)oc3c2)nn1 (configuration not stated) | > 100 | 32.8 | > 100 | 34.8 | 38.6 | – | 26 | 20.5 | > 100 | 30.5 |
